Assay [1] deals with T1, D(1A) dopamine receptor (Rattus norvegicus, UniProt P18901). As to the kind of experiment: Binding affinity towards dopamine receptor D1 using [3H]SCH-23390 was determined in rat striatal membranes. Type of assay: cell membranes, Striatum, Membrane.
Assay [2] deals with T1, D(1A) dopamine receptor. In words: Binding affinity against dopamine receptor D1.
The target in assay [3] is T2, D(2) dopamine receptor (Rattus norvegicus, UniProt P61169). In words: Binding affinity towards dopamine […] receptor using [3H]spiperone was determined in rat striatal membranes. Type of assay: cell membranes, Striatum, Membrane.
T2 sequence (P61169 whole entry): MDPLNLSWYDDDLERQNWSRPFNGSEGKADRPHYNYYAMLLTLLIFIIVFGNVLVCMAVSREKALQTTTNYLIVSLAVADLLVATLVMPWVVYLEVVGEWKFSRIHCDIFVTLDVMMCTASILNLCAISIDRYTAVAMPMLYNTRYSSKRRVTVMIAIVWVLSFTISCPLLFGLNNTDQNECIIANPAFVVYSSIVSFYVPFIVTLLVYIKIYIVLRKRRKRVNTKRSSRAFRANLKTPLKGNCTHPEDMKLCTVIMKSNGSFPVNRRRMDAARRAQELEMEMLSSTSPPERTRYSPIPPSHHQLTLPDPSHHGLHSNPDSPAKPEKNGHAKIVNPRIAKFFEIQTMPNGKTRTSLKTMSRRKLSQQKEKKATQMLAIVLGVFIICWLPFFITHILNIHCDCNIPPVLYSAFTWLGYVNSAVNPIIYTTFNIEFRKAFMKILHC
For assay [4], the target named is Dopamine receptors; D1 & D2 (Rattus norvegicus) (UniProt P18901+P61169). In words: Selectivity for D1 receptor was determined as the ratio of Ki (D2) to that of Ki (D1). Type of assay: protein assay. Summed up: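 D2 used 0.02 nM [3H]spiperone with 50 nM ketanserin; D1 used 0.25 nM [3H]SCH23390. IC50 from Hill plot linear regression, converted to Ki via Cheng-Prusoff.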

Assay [5] deals with T2, D(2) dopamine receptor. In words: Binding affinity against dopamine (D2) receptor. Summed up:
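Competition with 0.02 nM [3H]spiperone plus 50 nM ketanserin to mask 5-HT2 sites; chlorpromazine defines nonspecific. 37 °C 15 min, glass-fiber filtration. IC50 from Hill plot linear regression, Ki by Cheng-Prusoff; mean ± SEM.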

Several values for one entry are separate records, joined by “and”; a condition that tells them apart may be missing. Identical values can stand only once. A value given as a limit tells only on which side of the number the result lay.

T1 sequence (P18901 whole entry): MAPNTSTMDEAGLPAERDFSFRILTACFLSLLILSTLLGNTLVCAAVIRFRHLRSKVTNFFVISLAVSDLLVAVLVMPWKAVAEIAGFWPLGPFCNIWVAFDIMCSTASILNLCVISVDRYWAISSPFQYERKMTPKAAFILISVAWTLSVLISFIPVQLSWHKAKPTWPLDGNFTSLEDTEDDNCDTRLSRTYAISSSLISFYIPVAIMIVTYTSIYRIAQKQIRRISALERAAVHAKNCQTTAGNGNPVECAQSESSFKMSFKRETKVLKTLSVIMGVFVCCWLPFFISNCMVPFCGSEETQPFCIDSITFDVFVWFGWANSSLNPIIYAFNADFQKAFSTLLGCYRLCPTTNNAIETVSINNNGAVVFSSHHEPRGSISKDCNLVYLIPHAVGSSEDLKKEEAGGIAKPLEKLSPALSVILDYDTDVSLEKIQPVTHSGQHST

As usually defined, the Ki is the dissociation constant of the complex between target and ligand, obtained from inhibition or displacement. Lower therefore signals a stronger hold on the target. `CN1CCc2cc(Br)c(O)cc2[C@H]1c1ccccc1`: the inhibition constant Ki was greater than 5000 nM on D(1A) dopamine receptor [1], 8.32 nM on D(1A) dopamine receptor [2] and greater than 5000 nM at D(2) dopamine receptor [3].
As to `CN1CCc2cc(Cl)c(O)cc2[C@H]1c1ccccc1`, in assay [4], the Ratio amounted to 43.4. In addition, the values for the Ki at D(2) dopamine receptor [5] and at D(1A) dopamine receptor [2] were 19500 nM and 6.61 nM, respectively.
As to `CN1CCc2cc(Cl)c(O)cc2[C@@H]1c1ccccc1`, the Ratio in assay [4] amounted to 206. Moreover, on D(1A) dopamine receptor [2], the Ki was 9.12 nM and the “Log Ki” value is recorded as -8.04.
For the molecule `CN1CCc2cc(Br)c(O)cc2[C@@H]1c1ccccc1`, the inhibitory constant (Ki) at D(1A) dopamine receptor [1] was 8.3 nM; on D(2) dopamine receptor [5], 1320 nM; at D(1A) dopamine receptor [2] it was 8.32 nM; on D(2) dopamine receptor [3], 1300 nM. The Ratio in assay [4] is 157.
Turning to `CN1CCc2cc(O)ccc2[C@H]1c1ccccc1`, the figures for the inhibitory constant (Ki) on D(1A) dopamine receptor [1], at D(1A) dopamine receptor [2] and on D(2) dopamine receptor [3] were greater than 5000 nM, greater than 10000 nM and greater than 5000 nM, respectively.
Take `CN1CCc2ccc(O)cc2C1c1ccccc1` (racemic): the inhibition constant Ki on D(1A) dopamine receptor [1] is greater than 5000 nM; on D(1A) dopamine receptor [2], greater than 10000 nM; at D(2) dopamine receptor [3], greater than 5000 nM.
Take `CN1CCc2cc(O)c(O)cc2C1c1ccccc1` (racemic): the inhibition constant Ki on D(1A) dopamine receptor [1] is 370 nM; at D(2) dopamine receptor [5], 295 nM; at D(1A) dopamine receptor [2], 186 nM; on D(2) dopamine receptor [3] it was 290 nM. Also, the Ratio in assay [4] worked out at 1.27.
Turning to `CN1Cc2cc(Cl)c(O)cc2C(c2ccccc2)C1` (racemic), the Ratio in assay [4] was determined as 3. Moreover, on D(1A) dopamine receptor [2], the Ki was 178 nM and 87.1 nM.
On to `CCCN1CCc2cc(Cl)c(O)cc2C1c1ccccc1` (racemic), for which the values for the inhibitory constant (Ki) at D(1A) dopamine receptor [1], at D(2) dopamine receptor [5] and on D(1A) dopamine receptor [2] were 179 nM, 1910 nM and 178 nM, respectively. Besides, the Ratio in assay [4] was determined as 10.6.
As to `Oc1cc2c(cc1Cl)CCN1CCc3ccccc3C21` (racemic), the inhibition constant Ki at D(1A) dopamine receptor [1] was 830 nM; at D(1A) dopamine receptor [2] it was 417 nM; at D(2) dopamine receptor [3], greater than 5000 nM.
As for `CN1Cc2ccccc2C2c3cc(O)c(Br)cc3CCC21` (racemic), the Ki at D(1A) dopamine receptor [1] is 138 nM; on D(1A) dopamine receptor [2], 141 nM; on D(2) dopamine receptor [3], greater than 3000 nM.
For `Oc1cc2c(cc1O)C1c3ccccc3CCN1CC2` (racemic), in that order: 2700 nM, 1380 nM and greater than 5000 nM.
With `Oc1cc2c(cc1Cl)CCNC2c1ccccc1` (racemic), the Ki at D(1A) dopamine receptor [1] was 743 nM; at D(2) dopamine receptor [5], 3720 nM; at D(1A) dopamine receptor [2], 141 nM. For the same molecule, in assay [4], the Ratio came out at 35.4.
On to `Oc1cc2c(cc1Cl)CNCC2c1ccccc1` (racemic), for which the Ratio in assay [4] is 6.4. At D(1A) dopamine receptor [2], this molecule showed a Ki of 282 nM.
`CN1CCc2cc(Cl)c(O)cc2C1Cc1ccccc1` (racemic): in assay [4], the Ratio came to 5.39.

Source of the values: ChEMBL document CHEMBL1127626, “Synthesis and molecular modeling of 1-phenyl-1,2,3,4-tetrahydroisoquinolines and related 5,6,8,9-tetrahydro-13bH-dibenzo[a,h]quinolizines as D1 dopamine antagonists” (J Med Chem, 1994).
